According to ChEMBL document CHEMBL1938354 (Eur J Med Chem, 2012):
pIC50, pKi: −log10 of the molar value. Calls of active or inactive are those of the source. The rule behind the calls is not given here.

What follows are compounds tested against Aldo-keto reductase family 1 member B10 (Homo sapiens, UniProt O60218, F123A) (assay: Competitive inhibition at human recombinant N-terminus His6-tagged AKR1B10 Phe123Ala mutant expressed in Escherichia coli BL21 DE3 assessed as inhibition of NADP+ linked geraniol oxidation by fluorescence analysis). Details: not given.
Sequence of Aldo-keto reductase family 1 member B10 (Homo sapiens, UniProt O60218, F123A) (O60218 whole entry F123A): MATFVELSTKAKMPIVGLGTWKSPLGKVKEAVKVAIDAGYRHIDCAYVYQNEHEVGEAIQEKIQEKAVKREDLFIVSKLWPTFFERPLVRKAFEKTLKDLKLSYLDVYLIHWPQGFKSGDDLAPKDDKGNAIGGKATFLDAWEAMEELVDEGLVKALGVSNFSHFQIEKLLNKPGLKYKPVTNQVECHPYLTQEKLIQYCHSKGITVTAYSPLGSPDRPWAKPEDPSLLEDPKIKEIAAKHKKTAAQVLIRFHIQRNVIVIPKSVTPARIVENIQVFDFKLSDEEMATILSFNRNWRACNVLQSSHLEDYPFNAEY
Procedure, shortened: (§1)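 Recombinant wild-type or mutant AKR1B10 with N-terminal 6-His tag was expressed in E. coli BL21(DE3) pLysS and purified to homogeneity. The Phe123Ala mutant was made by site-directed mutagenesis. Kinetics used NADP+-linked geraniol oxidation, read by NADPH fluorescence (ex 340/em 455 nm) at 25 °C. Five substrate concentrations (0.5–5 × Km) were run with saturating coenzyme. Ki is the mean of at least three determinations.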

| Compound | pKi |
| --- | --- |
| COc1cc(O)ccc1/C=C/C(=O)OCCCc1cccc(O)c1 | 8.29 |

Each compound was assayed against Aldo-keto reductase family 1 member B10 (Homo sapiens, UniProt O60218, Q114T) (assay: Competitive inhibition at human recombinant N-terminus His6-tagged AKR1B10 Gln114Thr mutant expressed in Escherichia coli BL21 DE3 assessed as inhibition of NADP+ linked geraniol oxidation by fluorescence analysis). Details: not given.
Sequence of Aldo-keto reductase family 1 member B10 (Homo sapiens, UniProt O60218, Q114T) (O60218 whole entry Q114T): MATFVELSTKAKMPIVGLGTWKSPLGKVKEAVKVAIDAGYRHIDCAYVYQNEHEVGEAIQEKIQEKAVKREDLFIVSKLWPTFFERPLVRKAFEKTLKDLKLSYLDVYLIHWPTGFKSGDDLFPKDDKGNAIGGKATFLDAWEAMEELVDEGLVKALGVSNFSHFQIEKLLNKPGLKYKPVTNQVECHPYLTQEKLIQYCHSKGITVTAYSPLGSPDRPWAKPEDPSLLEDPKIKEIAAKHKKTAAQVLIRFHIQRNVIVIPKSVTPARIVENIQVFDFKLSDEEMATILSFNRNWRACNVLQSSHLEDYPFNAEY

| Compound | pKi |
| --- | --- |
| COc1cc(O)ccc1/C=C/C(=O)OCCCc1cccc(O)c1 | 8.12 |

The compounds below were run against T1, Aldo-keto reductase family 1 member B10 (Homo sapiens, UniProt O60218) (assay: Competitive inhibition at human recombinant N-terminus His6-tagged AKR1B10 expressed in Escherichia coli BL21 DE3 assessed as inhibition of NADP+ linked geraniol oxidation by fluorescence analysis). Details: not given.
Procedure, shortened: as §1
Target sequence in this assay (O60218 whole entry): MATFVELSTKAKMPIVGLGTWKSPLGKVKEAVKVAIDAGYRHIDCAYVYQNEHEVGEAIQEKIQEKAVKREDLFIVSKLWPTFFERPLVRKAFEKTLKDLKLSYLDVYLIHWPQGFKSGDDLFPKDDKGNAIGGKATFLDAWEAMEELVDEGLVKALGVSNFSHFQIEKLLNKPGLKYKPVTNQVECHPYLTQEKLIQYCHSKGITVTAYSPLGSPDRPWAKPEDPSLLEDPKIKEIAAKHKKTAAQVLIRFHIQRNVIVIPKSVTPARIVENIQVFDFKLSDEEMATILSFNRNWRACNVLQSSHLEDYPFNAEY

| Compound | pKi |
| --- | --- |
| COc1cc(O)ccc1/C=C/C(=O)OCCCc1cccc(O)c1 | 8.59 |

Species: Homo sapiens
Experiment: Selectivity ratio of IC50 for human recombinant N-terminus His6-tagged AKR1B1 to IC50 for human recombinant N-terminus His6-tagged AKR1B10
Details: not given
Procedure, shortened: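 IC50 values for purified recombinant AKR1B1 and AKR1B10 were each determined at 25 °C in 0.1 M potassium phosphate, pH 7.4, with 0.1 mM NADPH and 0.2 mM pyridine-3-aldehyde, by NADPH absorbance at 340 nm. Each IC50 is the mean of at least three determinations. The ratio is AKR1B1 IC50 over AKR1B10 IC50.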

| Compound | Ratio IC50 |
| --- | --- |
| O=C(/C=C/c1cccc(O)c1)OCCCc1ccccc1 | 13 |
| O=C(/C=C/c1ccc(O)cc1)OCCCc1ccccc1 | 52 |
| O=C(/C=C/c1cccc(O)c1)OCCc1ccccc1 | 4 |
| COc1cc(O)ccc1/C=C/C(=O)OCCc1ccccc1O | 558 |
| O=C(/C=C/c1ccc(O)c(O)c1)OCc1ccccc1 [BENZYL CAFFEATE] | 2 |
| COc1cc(O)ccc1/C=C/C(=O)OCCCc1ccc(O)cc1 | 478 |
| COc1cc(O)ccc1/C=C/C(=O)OCCCc1ccccc1 | 688 |
| COc1cc(O)ccc1/C=C/C(=O)OCCc1ccc(O)cc1 | 229 |
| O=C(/C=C/c1ccc(O)cc1)OCc1ccccc1 | 17 |
| CC(C)OC(=O)/C=C/c1ccc(O)cc1 [ISOPROPYL 3-(4-HYDROXYPHENYL)ACRYLATE] | 7 |
| COc1cc(O)ccc1/C=C/C(=O)OCCCc1cccc(O)c1 | 790 |
| O=C(/C=C/c1ccc(O)c(O)c1)OCCc1ccccc1 [CAFFEIC ACID PHENETHYL ESTER] | 7 |

What follows are compounds tested against Aldo-keto reductase family 1 member B1 (Homo sapiens, UniProt P15121) (assay: Inhibition of human recombinant N-terminus His6-tagged AKR1B1 expressed in Escherichia coli BL21 DE3 assessed as pyridine-3-aldehyde reduction by spectrometric analysis). Details: not given.

| Compound | pIC50 |
| --- | --- |
| O=C(/C=C/c1cccc(O)c1)OCCCc1ccccc1 | 4.39 |
| O=C(/C=C/c1ccc(O)cc1)OCCCc1ccccc1 | 5.96 |
| O=C(/C=C/c1cccc(O)c1)OCCc1ccccc1 | 4.14 |
| COc1cc(O)ccc1/C=C/C(=O)OCCc1ccccc1O | 5.02 |
| O=C(/C=C/c1ccc(O)c(O)c1)OCc1ccccc1 [BENZYL CAFFEATE] | 6.40 |
| COc1cc(O)ccc1/C=C/C(=O)OCCCc1ccc(O)cc1 | 4.96 |
| COc1cc(O)ccc1/C=C/C(=O)OCCCc1ccccc1 | 4.96 |
| COc1cc(O)ccc1/C=C/C(=O)OCCc1ccc(O)cc1 | 5.49 |
| O=C(/C=C/c1ccc(O)cc1)OCc1ccccc1 | 5.66 |
| CC(C)OC(=O)/C=C/c1ccc(O)cc1 [ISOPROPYL 3-(4-HYDROXYPHENYL)ACRYLATE] | 5.21 |
| COc1cc(O)ccc1/C=C/C(=O)OCCCc1cccc(O)c1 | 5.31 |
| O=C(/C=C/c1ccc(O)c(O)c1)OCCc1ccccc1 [CAFFEIC ACID PHENETHYL ESTER] | 6.24 |

Each compound was assayed against T1, Aldo-keto reductase family 1 member B10 (assay: Inhibition of human recombinant N-terminus His6-tagged AKR1B10 expressed in Escherichia coli BL21 DE3 assessed as pyridine-3-aldehyde reduction by spectrometric analysis). Details: not given.
Procedure, shortened: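 Purified recombinant 6-His AKR1B10 was assayed at 25 °C in 0.1 M potassium phosphate, pH 7.4, with 0.1 mM NADPH and 0.2 mM pyridine-3-aldehyde. Reductase rate was followed as NADPH absorbance change at 340 nm. IC50 is the mean of at least three determinations.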
Target sequence in this assay (O60218 whole entry): as above

| Compound | pIC50 |
| --- | --- |
| O=C(/C=C/c1cccc(O)c1)OCCCc1ccccc1 | 5.51 |
| O=C(/C=C/c1ccc(O)cc1)OCCCc1ccccc1 | 7.68 |
| O=C(/C=C/c1cccc(O)c1)OCCc1ccccc1 | 4.72 |
| COc1cc(O)ccc1/C=C/C(=O)OCCc1ccccc1O | 7.77 |
| O=C(/C=C/c1ccc(O)c(O)c1)OCc1ccccc1 [BENZYL CAFFEATE] | 6.68 |
| COc1cc(O)ccc1/C=C/C(=O)OCCCc1ccc(O)cc1 | 7.64 |
| COc1cc(O)ccc1/C=C/C(=O)OCCCc1ccccc1 | 7.80 |
| COc1cc(O)ccc1/C=C/C(=O)OCCc1ccc(O)cc1 | 7.85 |
| O=C(/C=C/c1ccc(O)cc1)OCc1ccccc1 | 6.89 |
| CC(C)OC(=O)/C=C/c1ccc(O)cc1 [ISOPROPYL 3-(4-HYDROXYPHENYL)ACRYLATE] | 6.04 |
| COc1cc(O)ccc1/C=C/C(=O)OCCCc1cccc(O)c1 | 8.21 |
| O=C(/C=C/c1ccc(O)c(O)c1)OCCc1ccccc1 [CAFFEIC ACID PHENETHYL ESTER] | 7.10 |

The compounds below were run against Aldo-keto reductase family 1 member B10 (Homo sapiens, UniProt O60218, W220Y) (assay: Competitive inhibition at human recombinant N-terminus His6-tagged AKR1B10 Trp220Tyr mutant expressed in Escherichia coli BL21 DE3 assessed as inhibition of NADP+ linked geraniol oxidation by fluorescence analysis). Details: not given.
Sequence of Aldo-keto reductase family 1 member B10 (Homo sapiens, UniProt O60218, W220Y) (O60218 whole entry W220Y): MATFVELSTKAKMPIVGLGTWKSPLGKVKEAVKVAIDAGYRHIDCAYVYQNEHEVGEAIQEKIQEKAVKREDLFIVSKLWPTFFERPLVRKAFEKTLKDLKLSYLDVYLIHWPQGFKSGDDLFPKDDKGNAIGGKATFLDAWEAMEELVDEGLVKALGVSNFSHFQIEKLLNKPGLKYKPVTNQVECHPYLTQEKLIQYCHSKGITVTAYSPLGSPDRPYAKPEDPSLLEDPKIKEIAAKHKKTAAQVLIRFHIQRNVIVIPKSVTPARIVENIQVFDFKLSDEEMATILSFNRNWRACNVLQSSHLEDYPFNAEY

| Compound | pKi |
| --- | --- |
| COc1cc(O)ccc1/C=C/C(=O)OCCCc1cccc(O)c1 | 7.82 |

Each compound was assayed against Aldo-keto reductase family 1 member B10 (Homo sapiens, UniProt O60218, V301L) (assay: Competitive inhibition at human recombinant N-terminus His6-tagged AKR1B10 Val301Leu mutant expressed in Escherichia coli BL21 DE3 assessed as inhibition of NADP+ linked geraniol oxidation by fluorescence analysis). Details: not given.
Sequence of Aldo-keto reductase family 1 member B10 (Homo sapiens, UniProt O60218, V301L) (O60218 whole entry V301L): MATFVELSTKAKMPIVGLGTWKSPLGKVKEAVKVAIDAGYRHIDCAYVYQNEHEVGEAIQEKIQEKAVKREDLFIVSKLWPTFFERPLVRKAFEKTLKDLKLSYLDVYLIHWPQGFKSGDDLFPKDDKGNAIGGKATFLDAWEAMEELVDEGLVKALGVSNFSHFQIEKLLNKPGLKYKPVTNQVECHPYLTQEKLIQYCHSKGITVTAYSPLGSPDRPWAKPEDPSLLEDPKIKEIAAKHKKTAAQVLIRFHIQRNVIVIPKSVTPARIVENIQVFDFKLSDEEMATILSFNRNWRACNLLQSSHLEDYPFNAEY

| Compound | pKi |
| --- | --- |
| COc1cc(O)ccc1/C=C/C(=O)OCCCc1cccc(O)c1 | 8.24 |

These compounds were tested against Aldo-keto reductase family 1 member B10 (Homo sapiens, UniProt O60218, Q303S) (assay: Competitive inhibition at human recombinant N-terminus His6-tagged AKR1B10 Gln303Ser mutant expressed in Escherichia coli BL21 DE3 assessed as inhibition of NADP+ linked geraniol oxidation by fluorescence analysis). Details: not given.
Sequence of Aldo-keto reductase family 1 member B10 (Homo sapiens, UniProt O60218, Q303S) (O60218 whole entry Q303S): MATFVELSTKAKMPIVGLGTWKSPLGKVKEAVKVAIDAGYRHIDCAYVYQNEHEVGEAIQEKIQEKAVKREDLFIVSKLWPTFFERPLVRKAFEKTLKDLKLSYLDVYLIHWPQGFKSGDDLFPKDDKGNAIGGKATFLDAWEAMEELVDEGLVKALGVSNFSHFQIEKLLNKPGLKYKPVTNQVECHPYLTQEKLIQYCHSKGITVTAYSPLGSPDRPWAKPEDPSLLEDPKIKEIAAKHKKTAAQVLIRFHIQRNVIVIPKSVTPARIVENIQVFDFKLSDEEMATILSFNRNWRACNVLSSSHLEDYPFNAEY

| Compound | pKi |
| --- | --- |
| COc1cc(O)ccc1/C=C/C(=O)OCCCc1cccc(O)c1 | 8.15 |

The compounds below were run against Aldo-keto reductase family 1 member B10 (Homo sapiens, UniProt O60218, S304A) (assay: Competitive inhibition at human recombinant N-terminus His6-tagged AKR1B10 Ser304Ala mutant expressed in Escherichia coli BL21 DE3 assessed as inhibition of NADP+ linked geraniol oxidation by fluorescence analysis). Details: not given.
Sequence of Aldo-keto reductase family 1 member B10 (Homo sapiens, UniProt O60218, S304A) (O60218 whole entry S304A): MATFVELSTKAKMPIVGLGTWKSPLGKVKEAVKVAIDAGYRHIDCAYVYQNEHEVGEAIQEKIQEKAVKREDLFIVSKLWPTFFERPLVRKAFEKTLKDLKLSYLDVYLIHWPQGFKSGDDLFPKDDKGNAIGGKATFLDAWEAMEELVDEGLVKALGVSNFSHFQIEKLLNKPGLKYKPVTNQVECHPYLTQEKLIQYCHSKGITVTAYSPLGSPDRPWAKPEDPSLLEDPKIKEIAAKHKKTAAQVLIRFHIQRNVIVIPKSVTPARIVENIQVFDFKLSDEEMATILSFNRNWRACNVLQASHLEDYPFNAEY

| Compound | pKi |
| --- | --- |
| COc1cc(O)ccc1/C=C/C(=O)OCCCc1cccc(O)c1 | 8.46 |

Each compound was assayed against Aldo-keto reductase family 1 member B10 (Homo sapiens, UniProt O60218, Q303S/V301L) (assay: Competitive inhibition at human recombinant N-terminus His6-tagged AKR1B10 Val301Leu/Gln303Ser double mutant expressed in Escherichia coli BL21 DE3 assessed as inhibition of NADP+ linked geraniol oxidation by fluorescence analysis). Details: not given.
Sequence of Aldo-keto reductase family 1 member B10 (Homo sapiens, UniProt O60218, Q303S/V301L) (O60218 whole entry V301L/Q303S): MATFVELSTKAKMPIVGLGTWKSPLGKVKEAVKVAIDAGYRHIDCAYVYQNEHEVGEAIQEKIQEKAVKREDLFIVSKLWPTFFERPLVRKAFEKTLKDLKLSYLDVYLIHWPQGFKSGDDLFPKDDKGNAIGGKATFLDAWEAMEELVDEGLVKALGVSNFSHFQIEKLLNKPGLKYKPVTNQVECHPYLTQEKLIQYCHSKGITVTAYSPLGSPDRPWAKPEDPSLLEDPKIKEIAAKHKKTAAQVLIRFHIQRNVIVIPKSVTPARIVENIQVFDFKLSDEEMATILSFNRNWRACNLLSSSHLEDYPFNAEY

| Compound | pKi |
| --- | --- |
| COc1cc(O)ccc1/C=C/C(=O)OCCCc1cccc(O)c1 | 7.64 |

The compounds below were run against T1, Aldo-keto reductase family 1 member B10 (assay: Inhibition of AKR1B10-mediated farnesal metabolism in human HeLa cells preincubated for 2 hrs measured after 6 hrs following [1-14C]farnesol addition). Details: not given.
Format: cell-based
Procedure, shortened: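 HeLa cells were transfected with pGW1-AKR1B10 and pretreated with inhibitor at a range of concentrations for 2 h. They were then incubated with [1-¹⁴C]farnesol for 6 h, and reduction of the resulting farnesal was analysed. Percent inhibition is the mean of duplicate experiments.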
Target sequence in this assay (O60218 whole entry): as the sequence (O60218 whole entry) above

| Compound | pIC50 |
| --- | --- |
| COc1cc(O)ccc1/C=C/C(=O)OCCCc1cccc(O)c1 | 6.52 |

What follows are compounds tested on U-937 (assay: Growth inhibition of AKR1B10-overexpressing human U937 cells at 0.2 uM by trypan blue dye exclusion assay). Details: not given.
Format: functional, cell-based
Procedure, shortened: (§2)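 U937 cells were transiently transfected with pGW1 plasmid carrying AKR1B10 cDNA and resuspended in fresh growth medium. They were seeded at 5 × 10⁴ cells/ml and treated with inhibitor for 0, 24, 48 and 72 h. Viable cells were counted by trypan blue exclusion.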

| Compound | growth inhibition (GI) |
| --- | --- |
| COc1cc(O)ccc1/C=C/C(=O)OCCCc1cccc(O)c1 | Active |

These compounds were tested on U-937 (assay: Growth inhibition of AKR1B10-overexpressing human U937 cells at 1 uM by trypan blue dye exclusion assay). Details: not given.
Format: functional, cell-based
Procedure, shortened: as §2

| Compound | growth inhibition (GI) |
| --- | --- |
| O=C(/C=C/c1ccc(O)c(O)c1)OCCc1ccccc1 [CAFFEIC ACID PHENETHYL ESTER] | Active |

These compounds were tested on U-937 (assay: Growth inhibition of human U937 cells at 0.2 uM by trypan blue dye exclusion assay). Details: not given.
Format: functional, cell-based

| Compound | growth inhibition (GI) |
| --- | --- |
| COc1cc(O)ccc1/C=C/C(=O)OCCCc1cccc(O)c1 | inactive |
| O=C(/C=C/c1ccc(O)c(O)c1)OCCc1ccccc1 [CAFFEIC ACID PHENETHYL ESTER] | inactive |

The compounds below were run on HeLa (assay: Growth inhibition of human HeLa cells at 0.2 uM by trypan blue dye exclusion assay). Details: not given.
Format: functional, cell-based

| Compound | growth inhibition (GI) |
| --- | --- |
| COc1cc(O)ccc1/C=C/C(=O)OCCCc1cccc(O)c1 | inactive |
| O=C(/C=C/c1ccc(O)c(O)c1)OCCc1ccccc1 [CAFFEIC ACID PHENETHYL ESTER] | inactive |

The compounds below were run on HeLa (assay: Cytotoxicity against human HeLa cells after 24 hrs by trypan blue dye exclusion assay). Details: read-out: LD50 (the source's name).
Format: functional

| Compound | CC50 [nM] |
| --- | --- |
| COc1cc(O)ccc1/C=C/C(=O)OCCCc1cccc(O)c1 | 36000 |
| O=C(/C=C/c1ccc(O)c(O)c1)OCCc1ccccc1 [CAFFEIC ACID PHENETHYL ESTER] | 56000 |

These compounds were tested against T2, Aldo-keto reductase family 1 member A1 (Homo sapiens) (UniProt P14550) (assay: Inhibition of human AKR1A1 at 30 uM). Details: not given.
T2 sequence (whole entry): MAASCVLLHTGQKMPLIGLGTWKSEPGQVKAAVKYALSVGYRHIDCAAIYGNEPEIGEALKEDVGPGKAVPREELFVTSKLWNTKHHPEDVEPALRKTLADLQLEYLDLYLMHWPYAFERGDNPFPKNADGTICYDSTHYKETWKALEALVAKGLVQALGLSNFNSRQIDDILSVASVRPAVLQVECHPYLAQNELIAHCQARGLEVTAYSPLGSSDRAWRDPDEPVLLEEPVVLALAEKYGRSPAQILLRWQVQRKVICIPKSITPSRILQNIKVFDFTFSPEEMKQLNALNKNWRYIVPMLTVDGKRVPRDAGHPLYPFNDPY

| Compound | inhibition |
| --- | --- |
| COc1cc(O)ccc1/C=C/C(=O)OCCCc1cccc(O)c1 | inactive |

The compounds below were run against T1, Aldo-keto reductase family 1 member B10 (assay: not given). Details: HeLa, 0.2 uM.
Target sequence in this assay (O60218 whole entry, looked up): as the sequence (O60218 whole entry) above

| Compound | inhibition |
| --- | --- |
| COc1cc(O)ccc1/C=C/C(=O)OCCCc1cccc(O)c1 | Active |

These compounds were tested against T1, Aldo-keto reductase family 1 member B10 (assay: Competitive inhibition at human recombinant N-terminus His6-tagged AKR1B10 expressed in Escherichia coli BL21 DE3 assessed as inhibition of NADP+ linked geraniol oxidation by fluorescence analysis). Details: not given.
Target sequence in this assay (O60218 whole entry): as the sequence (O60218 whole entry) above

| Compound | pKi |
| --- | --- |
| O=C(/C=C/c1ccc(O)c(O)c1)OCCc1ccccc1 [CAFFEIC ACID PHENETHYL ESTER] | 7.34 |
